{"data": "Experimental data from different studies", "rep papain-like protease": "Replicase polyprotein 1ab, papain-like protease (rep, Porcine epidemic diarrhea virus, UniProt P0C6Y4)", "rep main protease": "Replicase polyprotein 1ab, main protease (rep, Porcine epidemic diarrhea virus, UniProt P0C6Y4)", "PTGS1": "Prostaglandin G/H synthase 1 (PTGS1, Ovis aries, UniProt P05979)", "MAP2K2": "Dual specificity mitogen-activated protein kinase kinase 2 (MAP2K2, Homo sapiens, UniProt P36507)", "IPMK": "Inositol polyphosphate multikinase (IPMK, Homo sapiens, UniProt Q8NFU5)", "ALDH3A1": "Aldehyde dehydrogenase, dimeric NADP-preferring (ALDH3A1, Homo sapiens, UniProt P30838)", "note": "Compare with care: the assays were run in different laboratories."}
{"Structure (SMILES)": "CCC(C(=O)NCc1cc(O)c(O)c(Br)c1)c1ccccc1 (stereo not shown)", "target": "rep papain-like protease", "effect on": "enzyme activity", "mode": "inhibitor", "technique": "FRET", "IC50 [µM]": 10.6}
{"Structure (SMILES)": "NC(N)=S", "target": "Urease (Canavalia ensiformis, UniProt P07374)", "effect on": "enzyme activity", "mode": "inhibitor", "IC50 [µM]": 23.8}
{"Structure (SMILES)": "O=C(NCc1cc(O)c(O)c(Br)c1)c1ccco1", "target": "rep main protease", "effect on": "enzyme activity", "mode": "inhibitor", "technique": "FRET", "IC50 [µM]": 12.2}
{"Structure (SMILES)": "NS(=O)(=O)c1ccc(-n2nc(C(=O)NN3C(=O)c4ccccc4C3=O)cc2-c2ccccc2)cc1", "target": "PTGS1", "effect on": "enzyme activity", "mode": "inhibitor", "IC50 [µM]": 6.72}
{"Structure (SMILES)": "C=CC(=O)N1CCC(CNc2ncnc(N)c2-c2ccc(Oc3ccccc3)cc2)CC1", "target": "MAP2K2", "effect on": "enzyme activity", "mode": "inhibitor", "IC50 [µM]": "> 5"}
{"Structure (SMILES)": "COc1cccc(CNc2nc(NC3CCN(C(=O)c4ccccc4)CC3)c3nc[nH]c3n2)c1", "target": "IPMK", "effect on": "enzyme activity", "mode": "inhibitor", "IC50 [µM]": 9}
{"Structure (SMILES)": "NS(=O)(=O)c1ccc(-n2nc(C(=O)NN3C(=O)CCC3=O)cc2-c2ccccc2)cc1", "target": "PTGS1", "effect on": "enzyme activity", "mode": "inhibitor", "IC50 [µM]": 7.57}
{"Structure (SMILES)": "COc1nc2ccc(Br)cc2cc1[C@@H](c1ccccc1)[C@@](O)(CCN(C)C)c1cccc2ccccc12", "target": "ALDH3A1", "effect on": "enzyme activity", "mode": "inhibitor", "technique": "fluorescence", "IC50 [µM]": "< 10"}
{"Structure (SMILES)": "Cc1ccc(S(=O)(=O)NNc2ccc([N+](=O)[O-])cc2[N+](=O)[O-])cc1", "target": "PTGS1", "effect on": "enzyme activity", "mode": "inhibitor", "IC50 [µM]": 194}
{"Structure (SMILES)": "C=CC(=O)N1CCC([C@@H]2CCNc3c(C(N)=O)c(-c4ccc(Oc5ccccc5)cc4)nn32)CC1", "target": "MAP2K2", "effect on": "enzyme activity", "mode": "inhibitor", "IC50 [µM]": 0.133}
{"Structure (SMILES)": "O=C(NCc1cc(O)c(O)c(Br)c1)c1ccc(Cl)c(F)c1", "target": "rep papain-like protease", "effect on": "enzyme activity", "mode": "inhibitor", "technique": "FRET", "IC50 [µM]": 7.22}
{"Structure (SMILES)": "COc1cccc(CNc2nc(NC3CCN(Cc4ccccc4)CC3)c3nc[nH]c3n2)c1", "target": "IPMK", "effect on": "enzyme activity", "mode": "inhibitor", "IC50 [µM]": 2}
{"Structure (SMILES)": "Nc1ncnc2c1ncn2[C@@H]1C(F)=C(CO)[C@@H](O)[C@H]1O", "target": "Adenosylhomocysteinase (AHCY, Homo sapiens, UniProt P23526)", "effect on": "enzyme activity", "mode": "inhibitor", "IC50 [µM]": 0.15}
{"Structure (SMILES)": "O=C(NCc1cc(O)c(O)c(Br)c1)c1nccs1", "target": "rep papain-like protease", "effect on": "enzyme activity", "mode": "inhibitor", "technique": "FRET", "IC50 [µM]": 4.1}
{"Structure (SMILES)": "NS(=O)(=O)c1ccc(-n2nc(-c3nnc(CCl)o3)cc2-c2ccccc2)cc1", "target": "PTGS1", "effect on": "enzyme activity", "mode": "inhibitor", "IC50 [µM]": 6.72}
{"Structure (SMILES)": "Nc1nc2c(s1)C(c1ccccc1Cl)CC(=O)N2 (stereo not shown)", "target": "ALDH3A1", "effect on": "enzyme activity", "mode": "inhibitor", "technique": "fluorescence", "IC50 [µM]": "< 10"}
{"Structure (SMILES)": "COc1ccc(N2CCN(Cc3cn4c(-c5ccc(Br)cc5)nnc4s3)CC2)cc1", "target": "Aifm2 (Mus musculus, UniProt Q8BUE4, A354T/L360F)", "effect on": "enzyme activity", "mode": "inhibitor", "technique": "absorbance", "IC50 [µM]": "~0.518"}
{"Structure (SMILES)": "COc1ccc(C=NNC(=O)c2cc(-c3ccccc3)n(-c3ccc(S(N)(=O)=O)cc3)n2)cc1OC", "target": "PTGS1", "effect on": "enzyme activity", "mode": "inhibitor", "IC50 [µM]": 9.78}
{"Structure (SMILES)": "COc1ccc(C(=O)NCc2cc(O)c(O)c(Br)c2)cc1", "target": "rep papain-like protease", "effect on": "enzyme activity", "mode": "inhibitor", "technique": "FRET", "IC50 [µM]": 2.46}
{"Structure (SMILES)": "COc1cc(NC(=O)c2cnn(-c3ccc([N+](=O)[O-])cc3)c2C(F)(F)F)cc(OC)c1", "target": "PTGS1", "effect on": "enzyme activity", "mode": "inhibitor", "IC50 [µM]": 1.74}
{"Structure (SMILES)": "O=C(NCc1cc(O)c(O)c(Br)c1)c1ccccc1", "target": "rep papain-like protease", "effect on": "enzyme activity", "mode": "inhibitor", "technique": "FRET", "IC50 [µM]": 12.7}
{"Structure (SMILES)": "NS(=O)(=O)c1ccc(-n2nc(C(=O)NN=Cc3cccnc3)cc2-c2ccccc2)cc1", "target": "PTGS1", "effect on": "enzyme activity", "mode": "inhibitor", "IC50 [µM]": 8.94}
{"Structure (SMILES)": "CN(C)c1ccc(C(=O)NCc2cc(O)c(O)c(Br)c2)cc1", "target": "rep main protease", "effect on": "enzyme activity", "mode": "inhibitor", "technique": "FRET", "IC50 [µM]": 7.61}
{"Structure (SMILES)": "O=C(COC(=O)c1ccccc1Nc1cccc(C(F)(F)F)c1)Nc1ccc(F)cc1", "target": "PTGS1", "effect on": "enzyme activity", "mode": "inhibitor", "IC50 [µM]": 151}
{"Structure (SMILES)": "CC(=NNC(=O)c1cc(-c2ccccc2)n(-c2ccc(S(N)(=O)=O)cc2)n1)c1ccc(Br)cc1", "target": "PTGS1", "effect on": "enzyme activity", "mode": "inhibitor", "IC50 [µM]": 3.14}
{"Structure (SMILES)": "NC(=O)c1nnn(Cc2cc(Cl)c(C(=O)c3ccc(Cl)cc3)c(Cl)c2)c1N", "target": "D(1A) dopamine receptor (DRD1, Homo sapiens, UniProt P21728)", "effect on": "cAMP", "mode": "antagonist", "IC50 [µM]": 7.98}
{"Structure (SMILES)": "CC(=O)Oc1cccc(C(=O)NCc2cc(O)c(O)c(Br)c2)c1C", "target": "rep main protease", "effect on": "enzyme activity", "mode": "inhibitor", "technique": "FRET", "IC50 [µM]": 7.35}
{"Structure (SMILES)": "O=C1Nc2ccc(I)cc2/C1=C/c1cc(Br)c(O)c(Br)c1", "target": "Mitogen-activated protein kinase kinase kinase 20 (MAP3K20, Homo sapiens, UniProt Q9NYL2)", "effect on": "enzyme activity", "mode": "inhibitor", "IC50 [µM]": 1.13}
